Source: ChEMBL document CHEMBL1150866, “Chemical constituents from Lippia sidoides and cytotoxic activity” (J Nat Prod, 2001)
Values after ≈ are worked out from the molar mass of the structure shown.

Tests used:
Format in all cases: functional, cell-based
CCRF-CEM = assay: Cytotoxicity against human CEM cells after 3 days by MTT assay; conditions: 72 h
In short: (§1)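 Suspension cells were kept in RPMI1640 with 10% FBS and seeded at 0.5×10^6 cells/100 μL without preincubation. Fresh medium holding 0.39–25 μg/mL drug was added, and cells were exposed for 3 days. MTT in serum-free medium was then given for 3 h at 37 °C, the formazan dissolved in DMSO, and absorbance read at 550 nm.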

HL-60 = assay: Cytotoxicity against human HL60 cells after 3 days by MTT assay; conditions: HL-60, 72 h; in short: as §1
SW1573 = assay: Cytotoxicity against human SW1573 cells after 3 days by MTT assay; conditions: SW1573, 72 h
In short: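 Adherent cells were grown in RPMI1640 with 10% FBS, plated at 0.2×10^5 cells/100 μL, and left 24 h to attach. Drug in fresh medium was applied at 0.39–25 μg/mL for 3 days. Viability was by MTT in serum-free medium for 3 h at 37 °C, with DMSO solubilization and absorbance at 550 nm.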

Row | SMILES | IC50 (CCRF-CEM) | IC50 (HL-60) | IC50 (SW1573)
1 | CC1(C)C=Cc2c(-c3c4c(c5ccccc5c3O)OC(C)(C)C=C4)c(O)c3ccccc3c2O1 [tectol] | 0.78 µg/mL (≈ 1.73 µM) | 1.79 µg/mL (≈ 3.97 µM) | –
2 | O=C1c2c(O)cc(O)cc2OC(c2ccc(O)c(O)c2)C1O (stereo unspecified) [TAXIFOLIN] | > 10 µg/mL | > 10 µg/mL | > 10 µg/mL
3 | CC1=C[C@H]2C3=C(C(=O)c4ccccc4C3=O)[C@]3(O)c4ccccc4C(=O)[C@@]2(/C=C/C(C)(C)O)[C@H]3C1 [LIPPSIDOQUINONE] | 2.58 µg/mL (≈ 5.53 µM) | 2.38 µg/mL (≈ 5.1 µM) | –
4 | CC(=O)Oc1c(-c2c3c(c4ccccc4c2OC(C)=O)OC(C)(C)C=C3)c2c(c3ccccc13)OC(C)(C)C=C2 | > 10 µg/mL | > 10 µg/mL | > 10 µg/mL
5 | Cc1ccc2c(c1)C(=O)c1ccccc1C2=O [TECTOQUINONE] | > 10 µg/mL | > 10 µg/mL | > 10 µg/mL
6 | O=c1cc(-c2ccc(O)c(O)c2)oc2cc(O)cc(O)c12 [LUTEOLIN] | > 10 µg/mL | > 10 µg/mL | > 10 µg/mL
7 | COc1cc2c(c3ccccc13)OC(C)(C)C=C2 [LAPACHENOL] | > 10 µg/mL | > 10 µg/mL | > 10 µg/mL
8 | O=c1c(O)c(-c2ccc(O)c(O)c2)oc2cc(O)cc(O)c12 [QUERCETIN] | > 10 µg/mL | > 10 µg/mL | > 10 µg/mL
9 | CC(C)=CC1Oc2c(c3c(c4ccccc24)OC(C)(C)C=C3)C2=C1C(=O)c1ccccc1C2=O (stereo unspecified) [TECOMAQUINONE] | > 10 µg/mL | > 10 µg/mL | > 10 µg/mL
10 | O=c1cc(-c2ccc(O)c(O)c2)oc2cc(O[C@@H]3O[C@H](CO)[C@@H](O)[C@H](O)[C@H]3O)cc(O)c12 [GALUTEOLIN] | > 10 µg/mL | > 10 µg/mL | > 10 µg/mL
11 | COc1cc([C@H]2c3cc(O)c(OC)cc3C[C@@H](CO)[C@@H]2CO)ccc1O [ISOLARICIRESINOL] | > 10 µg/mL | > 10 µg/mL | > 10 µg/mL
